INS-1E_ATP_HTS: preserves ATP levels in cytokine-treated INS-1E cells; AID 488910; INS-1E cytokine-induced death, ATP luminescence, 48 h; normalised: neutral wells 0, positive control 100; protection from cytokine-induced ATP loss, % at 10 µM; 0.1% of 20,000 active;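 active = mean replicate protection from cytokine-induced ATP loss at least 50% and at least 75% of replicates each reaching 50%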
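Assay system: INS-1E rat cells / Quantity: 8000 cells per well / Medium: RPMI without phenol red, 5% FBS / Probe or stimulus: three-cytokine cocktail (IFN-γ, TNF-α, IL-1β) / Dosing: one compound concentration, pin transfer / Timing: 48 h co-treatment, 10 min post-lysis read / Technique: CellTiter-Glo luminescence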
A1_apoptosis_2: blocks A1, raising caspase activity; MEF A1-2A-BIM cells, caspase-Glo luminescence, 3 h; percent of clofoctol response, DMSO zero; caspase activation, % (concentration not given with the values); 24,000 tested, under 10 active; in the data active = caspase activation above about 5.9%
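Test system – A1-2A-BIM-expressing MEF cells · Input – 2500 cells/well · Medium – RPMI-1640 growth medium with 10% FBS · Compound dosing – 50 nL pinned compound · Timing – 3 h compound exposure at 37 °C · Technique – Caspase-Glo luminescence (DEVD substrate) · Evaluation – Caspase-3/7 activity from luminescence increase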
T_cruzi_HTS: inhibitors of intracellular Trypanosoma cruzi. intracellular Trypanosoma cruzi in host cells, plate reader. activity score (inhibition), % at 5.01 µM. 4.9% of 22,000 active; in the data active = activity score above about 55%;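 also: parasites and compound incubated about four days before reading; 0% = median of neutral control wells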
Active calls of the source: *; . = not tested or not shown. This excerpt belongs to a sample that is enriched for hits.

SMILES INS-1E_ATP_HTS A1_apoptosis_2 T_cruzi_HTS
C[C@@H]1CN([C@H](C)CO)C(=O)c2cc(NC(=O)Cn3cnnn3)ccc2O[C@H]1CN(C)Cc1ccc(C(=O)Nc2ccccc2N)cc1 -12.2 -1.9 29.4
COc1cc(Br)c(/C=N/NC(=O)c2cccc(C(=O)NO)c2)cc1OC -4.7 1.8 -3.1
C[C@@H]1CN([C@H](C)CO)C(=O)Cc2cc(NC(=O)Cc3cn(C)c4ccccc34)ccc2O[C@@H]1CN(C)S(=O)(=O)c1ccc(Cl)cc1 2.6 . 66.9*
COc1ccc(C#Cc2cnc3c(c2)C(=O)N([C@H](C)CO)C[C@H](C)[C@H](CN(C)Cc2cccc(C(F)(F)F)c2)O3)cc1OC . -0.4 83.6*
COc1ccc([Si](C)(C)[C@@H]2[C@@H](CCO)O[C@]3(C(=O)N4c5c(cc(OC)cc53)C(C)=CC4(C)C)[C@H]2C)cc1 . 26.7* .
O=C(O)CCCCCCC(=O)N/N=C/C1CCCCC1 14.8 0.8 -25.1
O=C(NO)c1cccc(C(=O)N/N=C/c2ccoc2)c1 0.6 -0.3 -23.0
Cc1ccc(S(=O)(=O)Nc2ccc3c(c2)CC(=O)N([C@H](C)CO)C[C@@H](C)[C@@H](CN(C)Cc2ccc(C(F)(F)F)cc2)O3)cc1 -10.4 . 61.0*
C[C@@H]1CCCCO[C@H](CN(C)S(=O)(=O)c2ccccc2)[C@@H](C)CN([C@@H](C)CO)C(=O)c2cc(NC(=O)Nc3ccc(C(F)(F)F)cc3)ccc2O1 . 0.8 .
Cc1nnc(Sc2ccc(/C=N/NC(=O)c3cccc(C(=O)NO)c3)o2)n1C 3.8 . -23.0
Cc1noc(C)c1S(=O)(=O)Nc1ccc2c(c1)C(=O)N([C@@H](C)CO)C[C@@H](C)[C@H](CN(C)C(=O)Nc1ccc(C(F)(F)F)cc1)OCCCC[C@H](C)O2 . 0.3 .
C[C@@H]1CN([C@@H](C)CO)C(=O)Cc2cc(NC(=O)Nc3cccc4ccccc34)ccc2O[C@H]1CN(C)Cc1ccc(Cl)c(Cl)c1 . 0.9 .
C[C@@H]1CN([C@H](C)CO)C(=O)Cc2cc(NC(=O)Cc3cn(C)c4ccccc34)ccc2O[C@H]1CN(C)Cc1ccc(-c2ccccc2)cc1 -2.7 -0.4 64.3*
Cc1ccc(S(=O)(=O)Nc2ccc3c(c2)CC(=O)N([C@@H](C)CO)C[C@@H](C)[C@@H](CN(C)Cc2ccc(Oc4ccccc4)cc2)O3)cc1 -18.9 . 69.6*
CN(C)C(=O)[C@]1(Cc2ccccc2N=[N+]=[N-])N=C(c2ccc(OCCCO)cc2)O[C@@H]1c1ccccc1 . -0.3 .
O=C(NO)c1cccc(C(=O)N/N=C/c2ccc(-c3ccccc3)cc2)c1 -3.4 . -2.7
COCCCNC(=O)[C@]1(CCS(=O)(=O)c2ccccc2)N=C(c2ccc(OCCCO)cc2)O[C@@H]1c1ccccc1 . 1.1 .
Cc1ncc(CO)c(/C=N/NC(=O)c2ccccn2)c1O 9.6 -1.7 -3.5
C[C@H](CO)N1C[C@H](C)[C@@H](CN(C)CC2CC2)Oc2c(NC(=O)Nc3ccc4c(c3)OCO4)cccc2C1=O -5.4 -0.4 57.6*
Cc1ccc(S(=O)(=O)Nc2ccc3c(c2)CC(=O)N([C@@H](C)CO)C[C@H](C)[C@@H](CN(C)S(=O)(=O)c2ccccc2)O3)cc1 5.3 . -0.7
C[C@H]1CN([C@@H](C)CO)C(=O)Cc2cc(NC(=O)NC3CCCCC3)ccc2O[C@@H]1CN(C)Cc1ccc(C(=O)Nc2ccccc2N)cc1 . -1.1 .
C[C@@H]1CN([C@@H](C)CO)C(=O)Cc2cc(NS(=O)(=O)c3ccc(F)cc3)ccc2O[C@@H]1CN(C)Cc1ccc(C(=O)Nc2ccccc2N)cc1 0.0 1.0 53.2
C[C@H]1CCCCO[C@H](CN(C)Cc2ccc3c(c2)OCO3)[C@@H](C)CN([C@@H](C)CO)C(=O)c2cc(NC(=O)Nc3ccc4c(c3)OCO4)ccc2O1 . 0.8 .
C[C@H](CO)N1C[C@H](C)[C@@H](CN(C)Cc2ccncc2)Oc2c(NC(=O)c3ccncc3)cccc2C1=O -0.8 -0.6 -33.9
Cc1noc(C)c1S(=O)(=O)Nc1ccc2c(c1)CC(=O)N([C@H](C)CO)C[C@@H](C)[C@@H](CN(C)Cc1ccc(C(F)(F)F)cc1)O2 -36.8 1.0 69.2*
SMILES INS-1E_ATP_HTS A1_apoptosis_2 T_cruzi_HTS
C[C@@H]1CN([C@@H](C)CO)C(=O)Cc2cc(NS(=O)(=O)c3cccs3)ccc2O[C@H]1CN(C)S(=O)(=O)c1ccc(Cl)cc1 . 0.3 .
CN1C(=O)N[C@@H]2c3ccccc3O[C@@]1(CO)[C@@H]2COC(=O)c1ccccc1 . 0.8 .
C[C@H]1CN([C@@H](C)CO)C(=O)Cc2cc(NC(=O)Nc3cccc4ccccc34)ccc2O[C@@H]1CN(C)Cc1ccc(Cl)c(Cl)c1 -22.5 . 59.9*
COc1ccc(/C=N/NC(=O)CCCCC(=O)NO)cc1OC 7.0 . -21.8
CC(/C=C/C(=O)NO)=C\c1cccc(OCc2ccc(COc3ccc4ccncc4c3)cc2)c1 . -0.4 .
C[C@@H]1CN([C@@H](C)CO)C(=O)Cc2cc(NS(=O)(=O)c3ccc(F)cc3)ccc2O[C@@H]1CN(C)C(=O)Nc1ccc2c(c1)OCO2 0.0 . 10.8
Cc1ccc(S(=O)(=O)Nc2ccc3c(c2)CC(=O)N([C@H](C)CO)C[C@@H](C)[C@H](CN(C)Cc2ccc(C(=O)Nc4ccccc4N)cc2)O3)cc1 6.7 . 49.4
C[C@H](CO)N1C[C@H](C)[C@H](CN(C)C(=O)Nc2ccc3c(c2)OCO3)Oc2ncc(-c3cccc(F)c3)cc2C1=O . . -14.8
COc1ccc(CN(C)C[C@H]2Oc3ccc(NS(=O)(=O)c4ccc(Cl)cc4)cc3CC(=O)N([C@H](C)CO)C[C@H]2C)cc1 -5.4 -1.1 71.4*
COc1ccc(/C=N/NC(=O)CCCCCCC(=O)Nc2ccccc2O)cc1 9.5 -0.2 -11.1
O=C(N/N=C/c1cccnc1)c1ccccn1 . -4.3 .
O=C(N1CCCCC1)[C@@]1(Cc2ccccc2)N=C(c2ccc(OCCCO)cc2)O[C@H]1c1ccccc1 . -0.5 .
C[C@@H]1CN([C@H](C)CO)C(=O)c2cccc(NC(=O)C3CC3)c2O[C@H]1CN(C)S(=O)(=O)c1ccccc1 11.2 . 4.7
C[C@H]1CN([C@@H](C)CO)C(=O)c2cc(NC(=O)NC3CCCCC3)ccc2O[C@@H]1CN(C)Cc1ccc2c(c1)OCO2 -8.0 0.7 -5.3
C[C@H]1CN([C@@H](C)CO)C(=O)Cc2cc(NC(=O)Cc3cn(C)c4ccccc34)ccc2O[C@@H]1CN(C)Cc1ccc(-c2ccccc2)cc1 -25.2 . 74.1*
C[C@@H]1CN([C@@H](C)CO)C(=O)c2cc(N(C)C)ccc2O[C@@H]1CN(C)Cc1ccc(C(=O)Nc2ccccc2N)cc1 28.0 . 61.2*
C[C@@H]1CCCCO[C@H](CN(C)C(=O)Nc2ccc(C(F)(F)F)cc2)[C@@H](C)CN([C@H](C)CO)C(=O)c2cc(NC(=O)Cc3ccccc3)ccc2O1 -20.2 -1.9 71.5*
C[C@@H]1CN([C@@H](C)CO)C(=O)Cc2cc(NC(=O)Nc3ccc(C(F)(F)F)cc3)ccc2O[C@@H]1CN(C)Cc1ccc(C(=O)Nc2ccccc2N)cc1 -28.3 . 83.8*
